Experimental data from ChEMBL document CHEMBL2331436, “Antimicrobial phenolics and unusual glycerides from Helichrysum italicum subsp. microphyllum” (2013).
≈ marks a conversion by molar mass, not a printed value.

Tests used:
Format in all cases: functional
Staphylococcus aureus [1] = assay: Antibacterial activity against epidemic methicillin-resistant Staphylococcus aureus EMRSA-16 after 18 hrs by MTT assay; conditions: EMRSA-16, 18 h
Procedure, shortened: (§1)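 MIC by broth microdilution in Mueller-Hinton broth with 20 mg/L Ca2+ and 10 mg/L Mg2+. Strains were grown overnight on nutrient agar at 37 °C. Agents were dissolved in DMSO, diluted in broth to a 512 mg/L stock, and serially diluted to a final 128−0.25 range with inoculum. Plates ran in duplicate for 18 h at 37 °C, then […] methanolic MTT for 30 min, scored by blue colour.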

Staphylococcus aureus [2] = assay: Antibacterial activity against Staphylococcus aureus XU212 overexpressing TetK tetracycline efflux pump after 18 hrs by MTT assay; conditions: XU212, 18 h; procedure, shortened: as §1
Staphylococcus aureus [3] = assay: Antibacterial activity against epidemic methicillin-resistant Staphylococcus aureus EMRSA-15 after 18 hrs by MTT assay; conditions: EMRSA-15, 18 h; procedure, shortened: as §1
Staphylococcus aureus [4] = assay: Antibacterial activity against Staphylococcus aureus ATCC 25923 after 18 hrs by MTT assay; conditions: ATCC 25923, 18 h
Procedure, shortened: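 Strain grown overnight at 37 °C on nutrient agar before assay. MIC by broth microdilution in Mueller-Hinton broth with 20 mg/L Ca2+ and 10 mg/L Mg2+. Agents in DMSO, diluted in MHB to a 512 mg/L stock, then serially diluted to a final 128−0.25 […]. Duplicates, 18 h at 37 °C, then 5 mg/L methanolic MTT for 30 min; colour read-out.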

Staphylococcus aureus [5] = assay: Antibacterial activity against Staphylococcus aureus 1199B overexpressing NorA pump after 18 hrs by MTT assay; procedure, shortened: as §1
Staphylococcus aureus [6] = assay: Antibacterial activity against Staphylococcus aureus RN4220 overexpressing MsrA macrolide efflux protein after 18 hrs by MTT assay; conditions: RN4220, 18 h; procedure, shortened: as §1

SMILES | MIC (Staphylococcus aureus [1]) [µg/mL] | MIC (Staphylococcus aureus [2]) [µg/mL] | MIC (Staphylococcus aureus [3]) [µg/mL] | MIC (Staphylococcus aureus [4]) [µg/mL] | MIC (Staphylococcus aureus [5]) [µg/mL] | MIC (Staphylococcus aureus [6]) [µg/mL]
C=C(COC(=O)CCC(C)C)[C@H]1Cc2cc(C(C)=O)ccc2O1 | > 128 | > 128 | > 128 | > 128 | > 128 | > 128
C=C(COC(=O)C(C)C)[C@H]1Cc2cc(C(C)=O)ccc2O1 | > 128 | > 128 | > 128 | > 128 | > 128 | > 128
C=C(COC(=O)C(C)CC)[C@H]1Cc2cc(C(C)=O)ccc2O1 (stereo partly specified) | > 128 | > 128 | > 128 | > 128 | > 128 | > 128
COC(=O)/C=C/c1ccc(OC/C=C(\C)CCC=C(C)C)cc1 | > 128 | > 128 | > 128 | > 128 | > 128 | > 128
COC(=O)/C=C\c1ccc(OC/C=C(\C)CCC=C(C)C)cc1 | > 128 | > 128 | > 128 | > 128 | > 128 | > 128
CCCc1oc(=O)c(C(C)c2c(O)c(CC=C(C)C)c(O)c(C(C)=O)c2O)c(O)c1C(C)C (stereo unspecified) | 128 (≈ 279 µM) | 128 (≈ 279 µM) | 32 (≈ 69.8 µM) | 128 (≈ 279 µM) | 32 (≈ 69.8 µM) | 32 (≈ 69.8 µM)
CCCc1oc(=O)c(C(c2ccccc2)c2c(O)c(CC=C(C)C)c(O)c(C(C)=O)c2O)c(O)c1C(C)C (stereo unspecified) | 8 (≈ 15.4 µM) | 4 (≈ 7.68 µM) | 6 (≈ 11.5 µM) | 8 (≈ 15.4 µM) | 16 (≈ 30.7 µM) | 2 (≈ 3.84 µM)
CCc1oc(=O)c(Cc2c(O)c(CC=C(C)C)c(O)c(C(C)=O)c2O)c(O)c1CC | 2 (≈ 4.8 µM) | 16 (≈ 38.4 µM) | 2 (≈ 4.8 µM) | 1 (≈ 2.4 µM) | 1 (≈ 2.4 µM) | 2 (≈ 4.8 µM)
CCc1c(C)oc(=O)c(C(C)c2c(O)c(CC=C(C)C)c(O)c(C(C)=O)c2O)c1O (stereo unspecified) | 128 (≈ 307 µM) | > 128 | 128 (≈ 307 µM) | 64 (≈ 154 µM) | 128 (≈ 307 µM) | 128 (≈ 307 µM)
CCCCCC(=O)C(c1c(O)c(CC=C(C)C)c(O)c(C(C)=O)c1O)c1c(O)c(CC)c(C)oc1=O (stereo unspecified) | 8 (≈ 16 µM) | 16 (≈ 32 µM) | 16 (≈ 32 µM) | 8 (≈ 16 µM) | 16 (≈ 32 µM) | 8 (≈ 16 µM)
C=C(COC(C)=O)[C@H]1Cc2cc(C(C)=O)ccc2O1 | > 128 | > 128 | > 128 | > 128 | > 128 | > 128
CCc1oc(=O)c(Cc2c(O)c(CC=C(C)C)c(O)c(C(C)=O)c2O)c(O)c1C [ARZANOL] | 2 (≈ 4.97 µM) | 4 (≈ 9.94 µM) | 4 (≈ 9.94 µM) | 1 (≈ 2.48 µM) | 1 (≈ 2.48 µM) | 2 (≈ 4.97 µM)
CCc1oc(=O)c(Cc2c(O)c3c(c(C(C)=O)c2O)OC(C)(C)CC3)c(O)c1C [CYCLOARZANOL A] | > 128 | 128 (≈ 318 µM) | 128 (≈ 318 µM) | 32 (≈ 79.5 µM) | 128 (≈ 318 µM) | 32 (≈ 79.5 µM)
CCc1oc(=O)c(Cc2c(O)c(C(C)=O)c(O)c3c2OC(C)(C)CC3)c(O)c1C [CYCLOARZANOL B] | > 128 | > 128 | > 128 | > 128 | > 128 | > 128
CCc1oc(=O)c(Cc2c(O)c(C)c(CC)oc2=O)c(O)c1C [HELIPYRONE] | 128 (≈ 400 µM) | > 128 | > 128 | 64 (≈ 200 µM) | > 128 | 12 (≈ 37.5 µM)
CCc1oc(OC)c(Cc2c(O)c(CC=C(C)C)c(O)c(C(C)=O)c2O)c(=O)c1C [METHYLARZANOL] | > 128 | > 128 | > 128 | > 128 | > 128 | > 128
CCC(C)C(=O)C(C)c1oc(=O)c(C)c(O)c1C (stereo unspecified) [MICROPYRONE] | 128 (≈ 507 µM) | > 128 | > 128 | > 128 | > 128 | 128 (≈ 507 µM)
C=C(COC(=O)CCCCCCCC)[C@H]1Cc2cc(C(C)=O)ccc2O1 [NONANOYLBITALIN A] | > 128 | > 128 | > 128 | > 128 | > 128 | > 128
CCn1cc(C(=O)O)c(=O)c2cc(F)c(N3CCNCC3)cc21 [NORFLOXACIN] | 128 (≈ 401 µM) | 8 (≈ 25.1 µM) | 0.5 (≈ 1.57 µM) | 0.5 (≈ 1.57 µM) | 32 (≈ 100 µM) | 0.5 (≈ 1.57 µM)
C=C(COC(=O)CCCCCCC/C=C\CCCCCCCC)[C@H]1Cc2cc(C(C)=O)ccc2O1 [OLEOYLBITALIN A] | > 128 | > 128 | > 128 | > 128 | > 128 | > 128
C=C(COC(=O)CC)[C@H]1Cc2cc(C(C)=O)ccc2O1 [PROPANOYLBITALIN A] | > 128 | > 128 | > 128 | > 128 | > 128 | > 128
